Screening results as filed in PubChem.
A selection: hits, their analogues and other compounds. The true share with any hit is near 2.7%.
PAFAH1B2 FP inh – blocks human PAF acetylhydrolase 1b catalytic subunit 2 | P68402 | recombinant PAFAH1B2, FP-rhodamine activity probe, fluorescence polarization | inhibition, % at 3.39 µM | 1.2% of 340,000 active;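 active = inhibition above the mean of all tested compounds plus 3 SD, cut at about 24% in these data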;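 also: 0% = enzyme with DMSO and 100% = wells lacking PAFAH1B2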
RBBP9 inhibitor – blocks human serine hydrolase RBBP9; O75884; recombinant RBBP9, FP-Rh probe fluorescence polarization; inhibition, % at 7.94 µM; 0.2% of 220,000 active;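 active = inhibition above the campaign mean of all tested compounds plus 3 SD, cut at about 14% in these data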;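 also: plate controls were DMSO wells with RBBP9 for no effect and wells lacking RBBP9 protein for full effect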
Target sequence (O75884 whole entry, looked up): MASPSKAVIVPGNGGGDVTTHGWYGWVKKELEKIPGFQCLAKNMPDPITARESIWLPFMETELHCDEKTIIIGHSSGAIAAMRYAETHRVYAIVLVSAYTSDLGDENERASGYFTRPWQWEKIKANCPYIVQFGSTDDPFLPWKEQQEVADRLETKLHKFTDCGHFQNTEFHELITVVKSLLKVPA
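System: RBBP9 protein | Quantity: 2.5 µM RBBP9 dispensing solution, before mixing | Reagent: FP-Rh probe, 375 nM dispensing solution | Timing: Enzyme-compound preincubation 30 min, then probe labeling 45 min, 25 °C | Measured by: Fluorescence polarization | Read-out: % inhibition | Replication: One well per compound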
pPAFAH FP inh – pPAFAH (human) enzyme inhibition. Q13093. recombinant pPAFAH, FP-rhodamine probe fluorescence polarization. inhibition, % at 3.39 µM. 1.5% of 330,000 active. AID 463082;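 active = inhibition above the mean inhibition across the screen plus 3 SD, cut at about 25% in these data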;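 also: inhibitors block binding of the rhodamine activity-based probe so polarization drops; 0% = enzyme with DMSO and 100% = wells lacking pPAFAH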
Target sequence (Q13093 whole entry, looked up): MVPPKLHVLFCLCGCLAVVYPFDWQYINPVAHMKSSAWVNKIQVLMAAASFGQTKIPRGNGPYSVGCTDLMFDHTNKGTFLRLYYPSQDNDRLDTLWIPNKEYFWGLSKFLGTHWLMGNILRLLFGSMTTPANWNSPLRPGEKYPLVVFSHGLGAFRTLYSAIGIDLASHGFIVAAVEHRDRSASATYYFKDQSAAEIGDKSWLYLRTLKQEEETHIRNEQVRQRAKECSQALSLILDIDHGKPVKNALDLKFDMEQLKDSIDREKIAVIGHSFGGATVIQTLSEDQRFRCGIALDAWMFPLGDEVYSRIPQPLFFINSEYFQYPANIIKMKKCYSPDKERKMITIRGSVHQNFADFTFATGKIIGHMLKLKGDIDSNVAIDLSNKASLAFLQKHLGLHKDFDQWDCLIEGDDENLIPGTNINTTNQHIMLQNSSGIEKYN
PAFAH2 FP inh – PAFAH2 (human) inhibition; Q99487; AID 492956; recombinant PAFAH2, FP-rhodamine activity probe, fluorescence polarization; 0.99% of 340,000 active; inhibition, % at 3.39 µM;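 active = inhibition above the mean over all tested compounds plus 3 SD, cut at about 30% in these data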;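 also: inhibitors block probe labeling of enzyme so polarization drops; 0% = enzyme with DMSO and 100% = wells lacking PAFAH2 protein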
PAFAH1B3 inh – blocks human PAF acetylhydrolase 1B catalytic subunit 3; Q15102; recombinant PAFAH1B3, FP-rhodamine probe, fluorescence polarization; inhibition, % at 3.39 µM; 0.28% of 340,000 active; AID 492972;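 active = inhibition above the screen-wide average of all tested compounds plus 3 SD, cut at about 25% in these data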;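 also: 0% = enzyme with DMSO only and 100% = wells lacking PAFAH1B3 protein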
The depositor's hits bear a star; nt = no result given.

SMILES | PAFAH1B2 FP inh | RBBP9 inhibitor | pPAFAH FP inh | PAFAH2 FP inh | PAFAH1B3 inh
Cc1cc(NS(=O)(=O)c2cc(Cl)sc2Cl)no1 | 4 | nt | 0 | -1 | 1
C=CC[n+]1c(-c2ccc(Cl)cc2Cl)csc1Nc1ccc(NC(C)=O)cc1 | 8 | 5 | 25* | 33* | 10
Cc1c(C(=O)N2CCCCC2)c(S(=O)(=O)N2CCN(c3ccc(Cl)cc3)CC2)c(C)n1C | 15 | nt | 25* | -3 | -2
O=C(COC(=O)COc1ccccc1)NCCc1ccccc1 | 5 | nt | 11 | 2 | -1
CC(C)(C)OC(=O)CNC(=O)c1nc[nH]c1C(=O)N1CCNCC1 | 2 | nt | 3 | 12 | 8
CCOC(=O)c1c(NC(=O)CSc2nnc(C)s2)sc2c1CCC(CC)C2 (stereo unspecified) | -1 | 1 | 26* | -11 | -17
CCOC(=O)C1CC2=C(CCCC2=O)N(Cc2ccccc2)C1=O (stereo unspecified) | 5 | nt | nt | 6 | 8
O=C(CC1C(=O)NCCN1Cc1cccc(C(F)(F)F)c1)NCCc1cnccn1 (stereo unspecified) | -3 | nt | 6 | 5 | -7
O=C(O)c1ccccc1C1=Nc2ccc(O)cc2Oc2cc(O)ccc21 | 9 | 0 | 28* | -73 | 8
O=C(Nc1ccc(NC(=O)c2cc([N+](=O)[O-])ccc2N2CCOCC2)cc1)c1cccs1 | 1 | -4 | 3 | -4 | 0
O=C(c1ccco1)N1CCN(C(=O)c2ccc(-c3ccccc3Cl)o2)CC1 | 4 | nt | 2 | 11 | -5
O=C(NCCc1ccc(Cl)cc1)c1ccc(=O)[nH]c1 | 30* | nt | -5 | -5 | -4
O=C(O)c1cc(S(=O)(=O)NCCOc2ccccc2)ccc1Cl | 15 | nt | -1 | 3 | 11
COc1ccc(S(=O)(=O)N2CCOC23CCN(S(=O)(=O)c2ccc(F)cc2C)CC3)cc1 | 1 | nt | nt | -5 | 0
CC1CCN(C(=S)Nc2ccc3nc4n(c(=O)c3c2)CCCCC4)CC1 | 24* | -10 | 7 | -6 | 6
COC(=O)[C@@]1(C)[C@H]2C(=O)N(C)C(=O)[C@H]2[C@H]2CN=C(SCc3ccc(C#N)cc3)N21 | 12 | nt | 9 | -4 | 6
O=C(O)C1(c2ccccc2)CCN(S(=O)(=O)c2ccc(F)c(F)c2)CC1 | 27* | nt | -2 | -10 | 5
CCc1cc(C(=O)O)c(NC(=O)/C=C/c2ccc(OC)c(OC)c2)s1 | 25* | -7 | 19 | 9 | 6
CC(C)CC(=O)Nc1nnc(CSCc2ccc(F)cc2)s1 | 5 | -7 | 6 | 11 | 9
Clc1ccc(CNc2nc(CN3CCOCC3)nc3scc(-c4ccccc4)c23)cc1 | 7 | -3 | 33* | -1 | 9
COCCn1nnnc1CN1C2CCCC1CC(NC(C)=O)C2 (stereo unspecified) | 2 | -11 | 0 | -7 | -4
COc1ccc(-n2nc(C(=O)N(C)C)nc2-c2ccccc2)cc1 | 2 | nt | 0 | -2 | 2
Cc1ccc(S(=O)(=O)Nc2ccc3c(c2)nc2n3CCN(Cc3ccccc3)C2)cc1 | 11 | -11 | 6 | -23 | 4
COc1cc(NC(=O)CN(c2cc(C)cc(C)c2)S(=O)(=O)c2c(C)[nH]c(=O)[nH]c2=O)cc(OC)c1 | 3 | nt | 25* | 1 | 6
Cc1cccc(NC(=O)CCS(=O)(=O)c2ccc(Cl)cc2)c1 | 8 | nt | 3 | 4 | -8
SMILES | PAFAH1B2 FP inh | RBBP9 inhibitor | pPAFAH FP inh | PAFAH2 FP inh | PAFAH1B3 inh
CCCCOC(=O)c1ccc(NS(=O)(=O)c2cc(-c3nnnn3CC)ccc2OC)cc1 | 6 | -14 | 28* | 0 | 9
CCC(=O)N1CCc2cc(S(=O)(=O)NC(Cc3ccccc3)C(=O)O)ccc21 (stereo unspecified) | -1 | nt | 28* | 8 | 2
COCCC(=O)N1CCC(Oc2ccc(C(=O)N(C)C3CCCCC3)cc2)CC1 | 1 | nt | 1 | 8 | 11
O=c1[nH]c(CN2CCN(c3ccc([N+](=O)[O-])cc3)CC2)nc2ccsc12 | 32* | -5 | 10 | -5 | -3
Cc1ccc(Cl)c(NC(=O)CSc2n[nH]c(=O)n2C2CC2)c1Cl | 6 | nt | 0 | 6 | 7
COc1ccc(C(=O)ON=C2CCN(c3ccc([N+](=O)[O-])cc3)CC2)cc1 | 7 | -11 | 5 | 89* | 3
COc1ccc(/C=C/C(=O)Nc2cccc(S(=O)(=O)NC3=NCCCCC3)c2)cc1OC | -2 | nt | 0 | -2 | -1
O=C1c2cccc3c([N+](=O)[O-])ccc(c23)C(=O)N1c1nccs1 | 14 | -1 | 1 | 10 | 33*
CN(CCOc1ccc(Cl)cc1)C(=O)C1CCN(C(=O)c2ccc(Cl)cc2)CC1 | 2 | nt | -3 | 5 | 7
CC(OC(=O)CC1CCCCC1)C(=O)Nc1cccc(C#N)c1 (stereo unspecified) | 2 | nt | -10 | 3 | 1
O=C(N/N=C/c1ccc2c(c1)OCO2)C(=O)Nc1ccccc1Cl | -6 | nt | nt | -6 | 16
COc1cc2cc(CN(Cc3nnnn3Cc3ccco3)C3CCCCC3)c(=O)[nH]c2cc1OC | 4 | -5 | 26* | 6 | 7
O=C(C[C@@H]1C/C=C\C[C@@H](Cc2ccc(F)cc2)C(=O)OC[C@H]2CCCN2C1=O)N[C@H](CO)Cc1ccccc1 | 31* | nt | -1 | 1 | 7
O=C(O)c1cc(N2N=C(C(F)(F)F)/C(=C/C=C/c3ccco3)C2=O)ccc1Cl | 32* | -4 | nt | 59* | 37*
N#C/C(=N\Nc1ccc(S(=O)(=O)N2CCc3ccccc32)cc1)C(N)=S | 26* | -1 | 24 | 24 | 14
Cc1ccc(C(C[N+](=O)[O-])c2c(-c3ccccc3O)[nH][nH]c2=O)cc1 (stereo unspecified) | 25* | -4 | 3 | 11 | 2
CCN(CC)c1ccc2c(C)c(Cl)c(=O)oc2c1 | 4 | 0 | 8 | 2 | 2
Cc1ccc(C)c(NS(=O)(=O)c2ccc(OCC(=O)NCC3CCCO3)cc2)c1 (stereo unspecified) | 5 | -9 | 28* | 4 | 2
COc1ccc(C(=O)NCc2cnn(C)c2C)cc1OC1CCN(C(C)C)CC1 | 4 | nt | 2 | 3 | 3
CN(C)C(CNC(=O)c1cccc(S(=O)(=O)N2CC3(C)CC2CC(C)(C)C3)c1)c1ccco1 (stereo unspecified) | 13 | -8 | 4 | 11 | 3
CSc1ccc(NC(=O)NCc2ccccc2)cc1 | 4 | -3 | -2 | 6 | -1
O=C(CSc1ccccc1)NCCc1ccccc1 | 13 | nt | 15 | 4 | 2
COC(=O)/C=C/c1cc(F)ccc1S(=O)(=O)NC(C)(C)C | 9 | nt | -4 | 0 | 4
C/C(=N\Nc1ccc(C(=O)O)cc1)c1ccc2c(c1)Nc1ccccc1S2 | 8 | 6 | 34* | 25 | 26*
CN(C)c1ccc(C(=O)OCC(=O)NCCCc2ccccc2)cc1 | 6 | nt | 33* | 85* | -3
COc1ccc(/C=C/C(=O)CCC(=O)O)cc1 | 7 | -8 | 0 | 3 | 4
Cc1ccc([N+](=O)[O-])cc1-c1ccc(/C=C(\C#N)c2[nH]nc(N)c2C#N)o1 | 2 | -13 | 30* | 22 | 5
Cc1cccc(-c2nc3sc(C)cc3c(=O)o2)c1 | -5 | -9 | 33* | 74* | -6
O=C(c1ccc([N+](=O)[O-])cc1)N1CCSC1c1ccc(Cl)cc1 (stereo unspecified) | 29* | -7 | 5 | 5 | 8
